Source: ChEMBL document CHEMBL4118079, “Discovery of novel naphthoquinone derivatives as inhibitors of the tumor cell specific M2 isoform of pyruvate kinase” (Eur J Med Chem, 2017)
pIC50: −log10 of the molar value.

Assays:
[1] = target: T1, Pyruvate kinase PKM (Homo sapiens, UniProt P14618); experiment: Inhibition of recombinant human N-terminal His-tagged PKM2 expressed in Escherichia coli BL21 preincubated for 15 mins followed by PEP/NADH addition measured at 30 secs interval for 3 to 6 mins by fluorescent PK-LDH assay
Summary of the method: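 Human PKM2 with an N-terminal His tag, expressed in E. coli BL21 and Ni-agarose purified. Enzyme and compound preincubated 15 min in 50 mM Tris–HCl pH 7.5, 10 mM KCl, 5 mM MgCl2. NADH fluorescence read kinetically every 30 s for 3–6 min. IC50.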

[2] = test system: HCT-116; experiment: Antiproliferative activity against human HCT116 cells after 48 hrs by MTS assay; type: functional, cell-based; settings: HCT-116, 48 h
Summary of the method: (§1)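 Cells kept in RPMI 1640 with 9% FBS at 37°C, 5% CO2. 5000 cells/well seeded, left 12 h, then exposed to a range of compound concentrations or DMSO (negative control) for 48 h. MTS added, 3 h at 37°C, absorbance read at 490 nm. IC50 ± SD.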

[3] = test system: HeLa; experiment: Antiproliferative activity against human HeLa cells after 48 hrs by MTS assay; type: functional, cell-based; summary of the method: as §1
[4] = test system: NCI-H1299; experiment: Antiproliferative activity against human NCI-H1299 cells after 48 hrs by MTS assay; type: functional, cell-based; settings: NCI-H1299, 48 h; summary of the method: as §1
[5] = test system: NCI-H1299; experiment: Antiproliferative activity against human NCI-H1299 cells after 48 hrs in presence of PKM2 activator FBP by MTS assay; type: functional, cell-based; settings: NCI-H1299, 48 h
Summary of the method: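 H1299 cells in RPMI 1640 with 9% FBS at 37°C, 5% CO2. 5000 cells/well, 12 h attachment, then 48 h treatment at graded concentrations with FBP (100 µM) added. MTS read-out (3 h, 37°C, A490). IC50 ± SD.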

[6] = test system: BEAS-2B; experiment: Cytotoxicity against human BEAS2B cells assessed as reduction in cell viability after 48 hrs by MTS assay; type: cell-based; summary of the method: as §1
[7] = Selectivity index, ratio of IC50 for human BEAS2B cells to IC50 for human NCI-H1299 cells; type: toxicity; settings: BEAS2B cells and NCI-H1299 cells, read-out: Ratio IC50
[8] = target: T1, Pyruvate kinase PKM; experiment: Inhibition of recombinant human N-terminal His-tagged PKM1 expressed in Escherichia coli BL21 preincubated for 15 mins followed by PEP/NADH addition measured at 30 secs interval for 3 to 6 mins by fluorescent PK-LDH assay
Summary of the method: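 Human PKM1 with an N-terminal His tag, expressed in E. coli BL21 and Ni-agarose purified. Activity measured by PK–LDH coupling, with pyruvate formation tracked as NADH depletion by fluorescence in kinetic mode. IC50.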
Target sequence in this assay (P14618 whole entry): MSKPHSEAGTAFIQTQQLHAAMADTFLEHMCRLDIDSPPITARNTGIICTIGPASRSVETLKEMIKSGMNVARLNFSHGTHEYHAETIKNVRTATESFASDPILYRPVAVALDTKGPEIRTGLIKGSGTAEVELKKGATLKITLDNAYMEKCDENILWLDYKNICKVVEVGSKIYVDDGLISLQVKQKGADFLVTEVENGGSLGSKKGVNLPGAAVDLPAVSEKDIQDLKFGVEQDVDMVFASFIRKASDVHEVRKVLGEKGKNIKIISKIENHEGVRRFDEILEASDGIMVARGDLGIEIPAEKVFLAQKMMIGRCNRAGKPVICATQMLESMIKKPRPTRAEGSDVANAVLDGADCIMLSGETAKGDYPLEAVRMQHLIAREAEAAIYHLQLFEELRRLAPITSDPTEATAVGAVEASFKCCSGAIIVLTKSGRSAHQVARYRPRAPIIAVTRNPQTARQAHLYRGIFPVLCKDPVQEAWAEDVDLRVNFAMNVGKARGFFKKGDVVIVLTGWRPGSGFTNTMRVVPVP

[9] = species: Homo sapiens; experiment: Selectivity ratio of IC50 for recombinant human N-terminal His-tagged PKM1 expressed in Escherichia coli BL21 to IC50 for recombinant human N-terminal His-tagged PKM2 expressed in Escherichia coli BL21
[10] = target: Pyruvate kinase PKLR (Homo sapiens, UniProt P30613); experiment: Inhibition of recombinant human N-terminal His-tagged PKL expressed in Escherichia coli preincubated for 15 mins followed by PEP/NADH addition measured at 30 secs interval for 3 to 6 mins by fluorescent PK-LDH assay
Chain of Pyruvate kinase PKLR (P30613 whole entry): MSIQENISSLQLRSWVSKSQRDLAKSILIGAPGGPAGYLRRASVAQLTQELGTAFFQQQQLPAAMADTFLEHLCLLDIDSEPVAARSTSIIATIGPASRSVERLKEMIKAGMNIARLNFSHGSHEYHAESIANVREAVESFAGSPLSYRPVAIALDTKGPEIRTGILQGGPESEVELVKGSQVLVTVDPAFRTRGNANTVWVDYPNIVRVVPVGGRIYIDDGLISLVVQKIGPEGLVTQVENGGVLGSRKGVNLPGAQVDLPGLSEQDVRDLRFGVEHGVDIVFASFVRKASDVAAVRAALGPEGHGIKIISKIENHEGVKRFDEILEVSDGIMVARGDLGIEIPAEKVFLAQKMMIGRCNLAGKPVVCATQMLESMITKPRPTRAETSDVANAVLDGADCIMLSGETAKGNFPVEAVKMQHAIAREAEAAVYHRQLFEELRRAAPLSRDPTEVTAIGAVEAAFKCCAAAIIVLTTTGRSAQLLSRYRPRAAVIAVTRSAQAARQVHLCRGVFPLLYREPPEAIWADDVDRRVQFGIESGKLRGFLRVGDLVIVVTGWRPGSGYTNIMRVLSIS

[11] = species: Homo sapiens; experiment: Selectivity ratio of IC50 for recombinant human N-terminal His-tagged PKL expressed in Escherichia coli to IC50 for recombinant human N-terminal His-tagged PKM2 expressed in Escherichia coli BL21
[12] = test system: HCT-116; experiment: Antiproliferative activity against human HCT116 cells assessed as cell viability at 0.078 uM after 48 hrs by MTS assay relative to control; type: functional; settings: HCT-116, 48 h, read-out: Activity
[13] = test system: HCT-116; experiment: Antiproliferative activity against human HCT116 cells assessed as cell viability at 0.156 uM after 48 hrs by MTS assay relative to control; type: functional; settings: HCT-116, 48 h, read-out: Activity
[14] = test system: HCT-116; experiment: Antiproliferative activity against human HCT116 cells assessed as cell viability at 0.313 uM after 48 hrs by MTS assay relative to control; type: functional; settings: HCT-116, 48 h, read-out: Activity
[15] = test system: HCT-116; experiment: Antiproliferative activity against human HCT116 cells assessed as cell viability at 0.625 uM after 48 hrs by MTS assay relative to control; type: functional; settings: HCT-116, 48 h, read-out: Activity
[16] = test system: HeLa; experiment: Antiproliferative activity against human HeLa cells assessed as cell viability at 0.078 uM after 48 hrs by MTS assay relative to control; type: functional; settings: read-out: Activity
[17] = test system: HeLa; experiment: Antiproliferative activity against human HeLa cells assessed as cell viability at 0.156 uM after 48 hrs by MTS assay relative to control; type: functional; settings: read-out: Activity
[18] = test system: HeLa; experiment: Antiproliferative activity against human HeLa cells assessed as cell viability at 0.313 uM after 48 hrs by MTS assay relative to control; type: functional; settings: read-out: Activity
[19] = test system: HeLa; experiment: Antiproliferative activity against human HeLa cells assessed as cell viability at 0.625 uM after 48 hrs by MTS assay relative to control; type: functional; settings: read-out: Activity

pIC50 [1]	pIC50 [2]	pIC50 [3]	pIC50 [4]	Structure (SMILES)	also measured
5.06	6.39	6.41	6.05	CCN(CC)C(=S)SCC1=C(C)C(=O)c2ccccc2C1=O	pIC50 [5]: 5.80; pIC50 [6]: 4.82; selectivity ratio [7]: 17
5.17	5.22	4.92	5.37	CCCN(CCC)C(=S)SCC1=C(C)C(=O)c2ccccc2C1=O	
4.85	5.55	5.80	5.61	CC1=C(CSC(=S)N2CCN(C)CC2)C(=O)c2ccccc2C1=O	
< 4.70	5.34	5.08	5.27	CNC(=S)SCC1=C(C)C(=O)c2ccccc2C1=O	
5.28	5.76	5.71	5.48	CC1=C(CSC(=S)N2CCSC2)C(=O)c2ccccc2C1=O	
5.00	5.37	< 4.70	4.81	CCCN(CCC)C(=S)SC1=C(C)C(=O)c2ccccc2C1=O	
4.81	< 4.70	< 4.70	< 4.70	CCCN(CCC)C(=S)SCc1cc(OC)c2ccccc2c1OC	
	6.74	6.54	5.81	CC1=C(CSC(=S)N2CCCCC2)C(=O)c2ccccc2C1=O	inhibition [1]: Dose-dependent effect; pIC50 [8]: 4.78; Ratio IC50 [9]: 5.7; pIC50 [10]: 5.09; Ratio IC50 [11]: 2.8; pIC50 [5]: 5.70; pIC50 [6]: 4.73; selectivity ratio [7]: 11.8; viability at 0.078 µM [12]: 92.5%; viability at 0.156 µM [13]: 62.3%; viability at 0.313 µM [14]: 20.7%; viability at 0.625 µM [15]: 6.9%; viability at 0.078 µM [16]: 99%; viability at 0.156 µM [17]: 95.8%; viability at 0.313 µM [18]: 21.1%; viability at 0.625 µM [19]: 4.8%
5.29	4.97	4.87	4.95	CC1=C(CSC(=S)N(C)C2CCCCC2)C(=O)c2ccccc2C1=O	
5.31	5.45	5.89	4.99	CC1=C(SC(=S)N2CCCCC2)C(=O)c2ccccc2C1=O	
4.93	5.96	6.06	5.83	CC1=C(CSC(=S)N2CC(C)OC(C)C2)C(=O)c2ccccc2C1=O (configuration not stated)	
4.82	6.10	6.02	5.91	CC1=C(CSC(=S)N2CCOCC2)C(=O)c2ccccc2C1=O	
5.85	< 4.70	< 4.70	5.06	O=C1C=C(CSC(=S)N2CCN(c3ccccc3)CC2)C(=O)c2ccccc21	inhibition [1]: Dose-dependent effect; pIC50 [8]: 5.20; Ratio IC50 [9]: 4.5; pIC50 [10]: 5.42; Ratio IC50 [11]: 2.7
4.85	5.66	5.94	5.49	C=CCN(CC=C)C(=S)SCC1=C(C)C(=O)c2ccccc2C1=O	
4.70	5.84	6.06	5.79	CC1=C(CSC(=S)N2CCCC2)C(=O)c2ccccc2C1=O	
< 4.70	5.71	5.66	5.39	CC1=C(CSC(=S)N2CCN(C(C)C)CC2)C(=O)c2ccccc2C1=O	
5.07	5.64	5.67	5.49	CC1=C(SC(=S)N2CCOCC2)C(=O)c2ccccc2C1=O	

pIC50 [1]	pIC50 [2]	pIC50 [3]	pIC50 [4]	Structure (SMILES)	also measured
< 4.70	5.13	4.98	5.36	CC1=C(CSC(=S)NN2CCCCC2)C(=O)c2ccccc2C1=O	
< 4.70	6.23	6.30	6.17	CC1=C(CSC(=S)NCc2ccncc2)C(=O)c2ccccc2C1=O	
5.66	5.76	5.89	5.32	CC1=C(CSC(=S)NCc2ccccc2)C(=O)c2ccccc2C1=O	
5.59	5.74	6.29	5.72	CCN(CC)C(=S)SCC1=CC(=O)c2ccccc2C1=O	
5.37	5.43	5.62	5.24	O=C1C=C(CSC(=S)N2CCOCC2)C(=O)c2ccccc21	
< 4.70	6.74	6.42	5.97	CC1=C(CSC(=S)NCc2cccnc2)C(=O)c2ccccc2C1=O	
< 4.70	5.31	4.97	5.18	CC(=O)N1CCN(C(=S)SC2=C(C)C(=O)c3ccccc3C2=O)CC1	
< 4.70	5.68	5.45	5.33	CC(=O)N1CCN(C(=S)SCC2=C(C)C(=O)c3ccccc3C2=O)CC1	
< 4.70	5.65	5.32	5.71	CC1=C(CSC(=S)N(CCO)CCO)C(=O)c2ccccc2C1=O	
< 4.70	5.27	5.17	5.35	CC1=C(CSC(=S)NCc2ccccn2)C(=O)c2ccccc2C1=O	
5.23	6.05	6.49	5.92	CC1=C(CSC(=S)N2CCSCC2)C(=O)c2ccccc2C1=O	pIC50 [6]: 4.98; selectivity ratio [7]: 8.6
5.76	5.63	6.04	5.69	O=C1C=C(CSC(=S)N2CCCCC2)C(=O)c2ccccc21	pIC50 [6]: 4.71; selectivity ratio [7]: 9.4
	5.74	5.61	5.73	CC(C)=CC[C@@H](O)C1=CC(=O)c2c(O)ccc(O)c2C1=O [SHIKONIN]	Ratio IC50 [9]: 1.5; Ratio IC50 [11]: 4.5; pIC50 [6]: 5.27; selectivity ratio [7]: 2.9
< 4.70	5.47	5.24	5.40	CCN(CC)CCNC(=S)SCC1=C(C)C(=O)c2ccccc2C1=O	
5.34	4.96	4.73	5.19	CCCCN(CCCC)C(=S)SCC1=C(C)C(=O)c2ccccc2C1=O	
< 4.70	5.70	5.41	< 4.70	CC1=C(CSC(=S)NN2CCN(C)CC2)C(=O)c2ccccc2C1=O	
